Here are results for seven compounds from ChEMBL document CHEMBL1157689, “Synthesis and anti-HIV evaluation of water-soluble calixarene-based bithiazolyl podands” (Bioorg Med Chem, 2010).

For data set [1], the system named is Human immunodeficiency virus 1. Kind of data set: Antiviral activity against HIV1 3B infected in human MT4 cells assessed as protection from virus-induced cytopathogenicity by MTT assay. The class given is functional, organism-based. The following applies: Human immunodeficiency virus 1, 3B. The gist of the method:
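HIV-1 IIIB replication in MT4 cells followed by virus-induced cytopathogenic effect. IC50 is the concentration protecting 50% of infected cells against cytopathogenicity. Values are averages of at least two or three separate experiments.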
On the technique in general: Cytopathic effects are the visible damage that an infection or toxin causes in cultured cells.

The nature of data set [2]: Cytotoxicity against human MT4 cells by MTT assay. The class given is cell-based. The gist of the method:
(§1)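 Uninfected CEM-SS, MT4 or PBMC cells exposed to compound, up to 100 μM for most compounds. CC50 is the concentration causing 50% death of uninfected cells. Values are averages of at least two or three separate experiments.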
For orientation: Tetrazolium assays rely on reduction of a dye to a coloured formazan, in cell work by metabolically active cells.

Data set [3] can be described thus: Selectivity index, ratio of CC50 for human MT4 cells to IC50 for HIV1 3B infected in human MT4 cells. In kind it is functional. The gist of the method:
(§2)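 Selectivity index calculated as CC50/IC50 for each cell system: CEM-SS/HIV-1 LAI, MT4/HIV-1 IIIB, PBMC/HIV-1 Bal.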

The nature of data set [4]: Cytotoxicity against human CEM-SS cells by MTT assay. The class given is cell-based. The gist of the method:
as §1

A short description of data set [5]: Selectivity index, ratio of CC50 for human CEM-SS cells to IC50 for HIV1 LAI infected in human CEM-SS cells. The class given is functional. The gist of the method: as §2
Data set [6] is described as follows: Cytotoxicity against human PBMC by MTT assay. In kind it is cell-based. The gist of the method:
as §1

A short description of data set [7]: Selectivity index, ratio of CC50 for human PBMC to IC50 for HIV1 BaL infected in human PBMC. In kind it is functional. The gist of the method:
as §2

Data set [8] relates to Human immunodeficiency virus 1. Kind of data set: Antiviral activity against HIV1 BaL infected in human PBMC assessed as inhibition of viral replication by reverse transcriptase activity measurement. The conditions noted are these: Human immunodeficiency virus 1, BaL.
The test system of data set [9] is Human immunodeficiency virus 1. Kind of data set: Antiviral activity against HIV1 LAI infected in human CEM-SS cells assessed as inhibition of viral replication by reverse transcriptase activity measurement. The conditions noted are these: Human immunodeficiency virus 1, LAI.

The term IC50 denotes the concentration needed to halve the response being measured. Usually CC50 stands for the concentration giving 50% cytotoxicity. Read a high CC50 as lower toxicity to the cells. Regarding `O=C([O-])Cc1cc2c(O)c(c1)Cc1cc(CC(=O)[O-])cc(c1O)Cc1cc(CC(=O)[O-])cc(c1O)Cc1cc(CC(=O)[O-])cc(c1O)C2.[Na+].[Na+].[Na+].[Na+]`, the IC50 in data set [1] amounted to 44 µM; in data set [8], 9.5 µM; in data set [9], 81 µM. In addition, the CC50 in data set [2] was above 100 µM; in data set [4] it was above 100 µM; in data set [6], 100 µM. The entries for the “Ratio CC50/IC50” value in data set [3], in data set [5] and in data set [7] were above 2.3, above 1.2 and 10.5, respectively.
For the compound `O=P([O-])(O)Cc1cc2c(O)c(c1)Cc1cc(CP(=O)([O-])O)cc(c1O)Cc1cc(CP(=O)([O-])O)cc(c1O)Cc1cc(CP(=O)([O-])O)cc(c1O)C2.[Na+].[Na+].[Na+].[Na+]`, the IC50 in data set [1] is above 100 µM; in data set [8], 70 µM; in [9], above 100 µM. Further, the CC50 was above 100 µM in [2], above 100 µM in data set [4] and 78 µM in data set [6]. Moreover, the “Ratio CC50/IC50” value in data set [7] is given as above 1.
`O=S(=O)([O-])c1cc2c(O)c(c1)Cc1cc(S(=O)(=O)[O-])cc(c1O)Cc1cc(S(=O)(=O)[O-])cc(c1O)Cc1cc(S(=O)(=O)[O-])cc(c1O)C2.[Na+].[Na+].[Na+].[Na+]`: the 50% inhibitory concentration (IC50) in data set [1] amounted to 38 µM; in data set [8] it was 45 µM; in data set [9], 86 µM. Further, the CC50 in [2], in data set [4] and in data set [6] was above 100 µM each time. Further, the results for the “Ratio CC50/IC50” value in [3], in data set [5] and in data set [7] were above 2.6, above 1.2 and above 2, respectively.
With `Cc1nc(-c2nc(COc3c4cc(CC(=O)[O-])cc3Cc3cc(CC(=O)[O-])cc(c3O)Cc3cc(CC(=O)[O-])cc(c3OCc3nc(-c5nc(C)c(C(=O)[O-])s5)sc3C(=O)[O-])Cc3cc(CC(=O)[O-])cc(c3O)C4)c(C(=O)[O-])s2)sc1C(=O)[O-].[Na+].[Na+].[Na+].[Na+].[Na+].[Na+].[Na+].[Na+]`, the IC50 in data set [1] was 14 µM; in data set [8] it was above 37 µM; in data set [9], 5.3 µM. Moreover, the CC50 was above 100 µM in [2], above 100 µM in data set [4] and 37 µM in data set [6]. The “Ratio CC50/IC50” value in data set [3] is above 7; in data set [5], above 26; in data set [7] it was below 1.
Take `Cc1csc(-c2nc(COc3c4cc(CC(=O)[O-])cc3Cc3cc(CC(=O)[O-])cc(c3O)Cc3cc(CC(=O)[O-])cc(c3OCc3csc(-c5nc(C)cs5)n3)Cc3cc(CC(=O)[O-])cc(c3O)C4)cs2)n1.[Na+].[Na+].[Na+].[Na+]`: the values for the concentration for half-maximal inhibition (IC50) in data set [1], in data set [8] and in data set [9] were 16.5 µM, 27.7 µM and 28 µM, respectively. Moreover, the cytotoxic concentration (CC50) was above 1000 µM in [2], above 1000 µM in data set [4] and 230 µM in [6]. Moreover, the “Ratio CC50/IC50” value in data set [3] is recorded as above 60; in [5], above 36; in data set [7], 8.3.
On to `Cc1csc(-c2nc(COc3c4cc(CP(=O)([O-])O)cc3Cc3cc(CP(=O)([O-])O)cc(c3O)Cc3cc(CP(=O)([O-])O)cc(c3OCc3csc(-c5nc(C)cs5)n3)Cc3cc(CP(=O)([O-])O)cc(c3O)C4)cs2)n1.[Na+].[Na+].[Na+].[Na+]`, for which the IC50 in data set [1] came to 14 µM; in [8], 57 µM; in data set [9], 15 µM. Besides, the cytotoxic concentration (CC50) in data set [2] was above 100 µM; in data set [4] it was above 100 µM; in [6], 92 µM. For the same compound, the “Ratio CC50/IC50” value was above 7 in data set [3], above 6 in data set [5] and above 1.7 in data set [7].
In the case of `Cc1cn([C@H]2C[C@H](N=[N+]=[N-])[C@@H](CO)O2)c(=O)[nH]c1=O` [ZIDOVUDINE], the CC50 is above 100 µM in [2], above 100 µM in [4] and 75 µM in [6]. Besides, the half-inhibitory concentration (IC50) in data set [8] turned out to be 0.0077 µM; in data set [9], 0.0051 µM.
